Variants at the floor of the assay were thinned out.
B1: tRNA (parent)
chain: GUUCCGUUGGCGUAAUGGUAACGCGUCUCCCUCCUAAGGAGAAGACUGCGGGUUCGAGUCCCGUACGGAACG

Variants of: B1
Experiment: yeast fitness relative to wild type (ratio to wild type); higher = fitter; tRNA-Arg(CCU), competitive growth, 37 C, YPD
In short: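 Amplicons of the tRNA-Arg(CCU) gene were sequenced, 100-nucleotide paired-end, from the start population and from each end population of a pooled yeast competition. The competition, in six parallel replicates, lasted 24 hours in YPD at 37°C. Fitness relative to wild type was calculated from changes in genotype frequencies. Genotypes had to have ≥ 100 starting reads, and estimates < 0.5 were set to 0.5.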

GUUCCGUUGGCGUAAUGGUAACGCGUCUCCGUCUUAAGGAGAAGAUUGCGGGUUCAAGUCCCGUACGGAACG and GUUCCGUUGGCGUAAUGGUAACGCGUCUCCGUCCUAAGGAGAAGACUGCGGGUUGGAGUCCCGCACGGAACG cannot be ordered by yeast fitness: at most 0.5 for the first, at most 0.5 for the second.

Going from GUUCCGUUGGCGUAAUGGUAACGCGUCUCCGUCCUAAGGAGAAGACUACGGGUUCGAGCCCCGUACGGAACG to GUUCCGUUGGCGUAAUGGUAACGCGUCUCCGUCCUAAGGAGAAGACUGCGGGUUCGAGUCCUGUACGGAACG, the yeast fitness rises from 0.793 to 1.07.

First: GUUCCGUUGGCGUAAUGGUAACGCGUCUCCGUCGUGAGGAGAAGACUGCGGGUUCGAGUCCCGUAAGGAACG
Second: GUUCCGUUGGCGUAAUGGUAACGCGUCUCCGUCCUAAGGAGAAGACUGCGGGUUUGAGACCCGUACGGAACG
The yeast fitness of the first is lower: at most 0.5 for the first, 0.559 for the second.

First: GUUCCGUUGGCGUAAUGGUAACGCGUCUCCGUCCUAAGGAGAAUACUGCGGGUUCGAGUCCCGUACGGACCG
Second: GUUCCGUUGGCGUAAUGGUAACGCGUCUCCGUCCUAAGGAGAAGACUGCGGGUUCGAGUCCUGUGCGGAACG
The yeast fitness of the first is lower: at most 0.5 for the first, 0.71 for the second.

First: GUUCCGUUGGCGUAAUGGUAACGCGUCUCCGUCCUAAGGAGAAGACUGUGGGUUCGAGUCCCGUACGGAACG
Second: GUUCCGUUGGCGUAAUGGUAACGCGUCUCCGUCCUAAGGAGAAGACUGAGGGUUCGAGUCCCGUACGGAACG
The yeast fitness of the first is higher: 0.92 for the first, 0.734 for the second.

Going from GUUCCGUUGGCGUAAUGGUAACGCGUCUCCGUUCUAAGGAGAAGACUGCGGGUGAGAGUCCCGUACGGAACG to GUUCCGUUGGCGUAAUGGUAACGCGUCUCCGUACUAAGGAGAAGACUGCGGGUUCGAGUCCCGUAAGGAACG, the yeast fitness rises from at most 0.5 to 0.734.

First: GUUCCGUUGGCGUAAUGGUAACGCGUCUCCGUCCUAAAGAGAAGACUGCGGGUACGAGUCCCGUACGGAACG
Second: GUUCCGUUGGCGUAAUGGUAACGCGUCUCCGUCCUAAGGAGAAGACUGCGGGUUCGAGUCCAGUACGGACCG
The yeast fitness of the first is lower: at most 0.5 for the first, 0.54 for the second.

First: GUUCCGUUGGCGUAAUGGUAACGCGUCUCCGUCUUAAGGAGAAGACUGCGGGUUCGUGUCCCGUACGGAACG
Second: GUUCCGUUGGCGUAAUGGUAACGCGUCUCCGUCCUAAGGAGAAGACUGCGGGUUCGAGUCCCGUACGGAGCG
The yeast fitness of the first is lower: 0.561 for the first, 0.914 for the second.

GUUCCGUUGGCGUAAUGGUAACGCGUCUCCGUCCUAAGGAGAAGACUGUCGGUUCGAGUCCCGUACGGUACG and GUUCCGUUGGCGUAAUGGUAACGCGUCUCCGUCCUAACGAGAUGACUGCGGGUUCGAGUCCGGUACGGAACG cannot be ordered by yeast fitness: at most 0.5 for the first, at most 0.5 for the second.

Going from GUUCCGUUGGCGUAAUGGUAACGCGUCUCCGUCCUAAGGAGAAGACUCCGGGUUCGAAUCCCGUACGGAACG to GUUCCGUUGGCGUAAUGGUAACGCGUCUCCGUCCUAAGGAGAAGAGUGCGGGUUCGAGUCGCGUACGGAACG, the yeast fitness falls from 0.821 to at most 0.5.

Going from GUUCCGUUGGCGUAAUGGUAACGCGUCUCCGUCUUAAGGAGAAGAUUGCGGGUUCAAGUCCCAUACGGAACG to GUUCCGUUGGCGUAAUGGUAACGCGUCUCCGUCCUAAGGAGAACACUGCGGGUUCGAGUCCCGUACGGCACG, the yeast fitness rises from at most 0.5 to 0.611.

Compared with GUUCCGUUGGCGUAAUGGUAACGCGUCUCCGUCCUAAGGAGAAGACUGCGGGUUCGAGUCCCGUACGGGACG, GUUCCGUUGGCGUAAUGGUAACGCGUCUCCGUCCUAAGGAGAAGACUGCGGGUUCGAGUGCAGUACGGAACG is lower in yeast fitness: 1.02 for the first, 0.624 for the second.

Going from GUUCCGUUGGCGUAAUGGUAACGCGUCUCCGUCCUAAGGAGAACAUUGCGGGUUCGAGUCCCGUACGGAACG to GUUCCGUUGGCGUAAUGGUAACGCGUCUCCGUUCUAAGGAGGAGACUGCGGGUUCGAGUCCCGCGCGGAACG, the yeast fitness falls from 1 to at most 0.5.

First: GUUCCGUUGGCGUAAUGGUAACGCGUCUCCGUCCUAAGGACAAGACUGCCGGUUCGAGUCCCGUACGGAACG
Second: GUUCCGUUGGCGUAAUGGUAACGCGUCUCCGUCCUAAGGAGAAGACUGCGGGUUCGAGUCACGUACGGAACG
The yeast fitness of the first is lower: 0.533 for the first, 0.65 for the second.

Compared with GUUCCGUUGGCGUAAUGGUAACGCGUCUCCGUUCUACGGAGAAGACUGCGGGUUCGAGUCCCGUUCGGAACG, GUUCCGUUGGCGUAAUGGUAACGCGUCUCCGUCCUAAGGAGAAGAUUGUGGGUUCCAGUCCCGUACGGAACG is lower in yeast fitness: 0.538 for the first, at most 0.5 for the second.

GUUCCGUUGGCGUAAUGGUAACGCGUCUCCGUCUUAAGGAGAAGACUGCGGGUUUGAGUCCCAUACGGAACG and GUUCCGUUGGCGUAAUGGUAACGCGUCUCCGUCCUAAGGAGAAGACUGCGGGUUCGAGUCACGUACCGAACG cannot be ordered by yeast fitness: at most 0.5 for the first, at most 0.5 for the second.

First: GUUCCGUUGGCGUAAUGGUAACGCGUCUCCGUCCUAAGGAGAAGACUGCGGGUUAGAGUCCCGUACGGAACG
Second: GUUCCGUUGGCGUAAUGGUAACGCGUCUCCGUCCUAAGGAGAACACUGCGGGUUCGAGUCCCGUGCGGCACG
The yeast fitness of the first is higher: 0.605 for the first, at most 0.5 for the second.

GUUCCGUUGGCGUAAUGGUAACGCGUCUCCGUCUUAAGGCGAAGACUGCGGGUUCGAGUCCCCUACGGAACG and GUUCCGUUGGCGUAAUGGUAACGCGUCUCCGUCCUAAGGAGAAGACUGCGGGUUCGAGUGCUGUACGAAACG cannot be ordered by yeast fitness: at most 0.5 for the first, at most 0.5 for the second.

Variant GUUCCGUUGGCGUAAUGGUAACGCGUCUCCGUCUUAAGGCGAAGACUGCGGGUUCGAGUCCCGUACGGCACG has a yeast fitness of at most 0.5.

Source: the RNAGym collection of RNA variant scans (doi:10.1126/science.aae0568)
